Assay results reported in ChEMBL document CHEMBL1126834, “Chemistry, binding affinities, and behavioral properties of a new class of "antineophobic" mitochondrial DBI receptor complex (mDRC) ligands” (J Med Chem, 1993).
Several values for one entry are separate records, joined by “and”; a condition that tells them apart may be missing. Identical values can stand only once.

Key:
[1] = Inhibitory activity by measuring its ability to displace [3H]glycine from glycine receptor in rat brain; assay type: tissue-based
[2] = Inhibitory activity at GABA B receptor, measured by the ability to displace [3H]baclofen from GABA B receptor in rat brain; assay type: tissue-based
Glutamate NMDA receptor = test: Inhibitory activity by measuring its ability to displace [3H]-MK-801 from glutamate(NMDA) receptor in rat brain; assay type: tissue-based
[3] = target: GABA-A receptor; anion channel; test: Inhibitory activity at GABA A receptor, measured by the ability to displace [35S]TBPS from GABA A receptor in rat brain; assay type: tissue-based
[4] = target: GABA-A receptor; anion channel; test: Inhibitory activity at GABA A receptor, measured by the ability to displace [3H]zolpidem from GABA A receptor in rat brain; assay type: tissue-based
Rattus norvegicus [5] = test: Tested for antineophobic activity using the elevated plus maze test administered at 78 umol/kg perorally in rats; assay type: functional
Translocator protein = Translocator protein (Rattus norvegicus, UniProt P16257); test: Binding affinity against mitochondrial DBI complex (peripheral benzodiazepine receptor) using primary cultures of glial cells
In short: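 Glia from cerebella of 8-day-old Sprague–Dawley rat pups, trypsin-dissociated and grown 14 days (~95% astroglia). Cells lysed in 50 mM Hepes pH 7.4, 4 μg protein per tube. Incubated with [3H]4'-chlorodiazepam and competitor for 90 min at 4 °C, then filtered. Nonspecific binding defined with 10 μM 4'-chlorodiazepam. Triplicate competition curves; IC50 by nonlinear regression, converted to Ki (Bylund–Yamamura).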

[6] = target: Adrenergic receptor alpha; test: Inhibitory activity by measuring its ability to displace [3H]WB-4101 from alpha-adrenergic receptor in rat brain; assay type: tissue-based
[7] = Tested for inhibitory activity by measuring its ability to displace [3H]AMPA from glutamate (non-NMDA) receptor in rat brain; assay type: tissue-based
Adrenergic receptor beta = Adrenergic receptor beta (Rattus norvegicus, UniProt P18090+P10608+P26255); test: Inhibitory activity by measuring its ability to displace [125I]pindolol from beta-adrenergic receptor in rat brain; assay type: tissue-based
[8] = target: GABA-A receptor; anion channel; test: Inhibitory activity at GABA A receptor, measured by the ability to displace [3H]GABA from GABA A receptor in rat brain; assay type: tissue-based
Cannabinoid receptor 1 = Cannabinoid receptor 1 (Rattus norvegicus, UniProt P20272); test: Inhibitory activity, measured by displacement [3H]CP-55940 from cannabinoid receptor (CB1) in rat brain; assay type: tissue-based
[9] = Inhibitory activity by measuring its ability to displace [3H]spiperone from dopamine or serotonin 5-HT-1 receptors in rat brain; assay type: tissue-based
[10] = target: GABA-A receptor; anion channel; test: Inhibitory activity at GABA A receptor, measured by the ability to displace [3H]flumazenil from GABA A receptor in rat brain; assay type: tissue-based
[11] = target: T1, Gastrin/cholecystokinin type B receptor (Rattus norvegicus, UniProt P30553); test: Inhibitory activity by measuring its ability to displace [3H]L-365260 from cholecystokinin receptor in rat brain; assay type: tissue-based
T1 sequence (P30553 whole entry): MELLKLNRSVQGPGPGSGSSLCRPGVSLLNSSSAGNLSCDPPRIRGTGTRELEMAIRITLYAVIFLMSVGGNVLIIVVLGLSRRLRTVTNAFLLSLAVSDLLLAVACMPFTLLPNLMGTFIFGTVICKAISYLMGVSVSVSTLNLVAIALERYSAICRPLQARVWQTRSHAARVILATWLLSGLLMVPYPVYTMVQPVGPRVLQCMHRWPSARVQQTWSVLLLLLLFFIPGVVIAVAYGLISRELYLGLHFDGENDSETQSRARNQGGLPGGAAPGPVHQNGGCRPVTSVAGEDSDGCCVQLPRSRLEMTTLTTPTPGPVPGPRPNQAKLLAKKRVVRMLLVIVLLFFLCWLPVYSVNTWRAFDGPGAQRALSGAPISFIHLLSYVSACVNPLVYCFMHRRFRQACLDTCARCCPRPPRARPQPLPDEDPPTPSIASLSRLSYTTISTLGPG

[12] = target: Adrenergic receptor alpha; test: Inhibitory activity by measuring its ability to displace [3H]clonidine from alpha-adrenergic receptor in rat brain; assay type: tissue-based
[13] = target: Serotonin 2 (5-HT2) receptor (Rattus norvegicus); test: Inhibitory activity by measuring its ability to displace [3H]ketanserin from serotonin receptor in rat brain
[14] = target: Sigma receptor (Rattus norvegicus); test: Tested for inhibitory activity by measuring its ability to displace [3H]3-PPP from sigma receptor in rat brain
Rattus norvegicus [15] = test: Tested for antineophobic activity using the elevated plus maze test administered at 40 umol/kg perorally in rats; assay type: functional
Opioid receptor = Opioid receptor (Rattus norvegicus, UniProt P33533+P34975+P33535); test: Inhibition of [3H]naxolone binding to opiate receptors in rat brain; assay type: tissue-based
Rattus norvegicus [16] = test: Tested for antineophobic activity using the elevated plus maze test administered at 57 umol/kg perorally in rats; assay type: functional
Rattus norvegicus [17] = test: Tested for antineophobic activity administered at 225 umol/kg perorally in adrenalectomized/castrated rats; assay type: functional
In short: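 Rats of 175–200 g were adrenalectomized and castrated 3 days before the elevated plus maze. Drug was suspended in 1% DMSO/H2O and given by oral gavage 1 h before the test. […] was scored; n = 10 rats, mean ± SEM.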

Rattus norvegicus [18] = test: Tested for antineophobic activity using the elevated plus maze test administered at 71 umol/kg perorally in rats; assay type: functional
[19] = target: Adrenergic receptor alpha; test: Displacement of [3H]clonidine from alpha-adrenergic receptor in rat brain; assay type: tissue-based
Rattus norvegicus [20] = test: Tested for antineophobic activity using the elevated plus maze test administered at 59 umol/kg perorally in rats; assay type: functional

Chain of Translocator protein (P16257 whole entry, looked up): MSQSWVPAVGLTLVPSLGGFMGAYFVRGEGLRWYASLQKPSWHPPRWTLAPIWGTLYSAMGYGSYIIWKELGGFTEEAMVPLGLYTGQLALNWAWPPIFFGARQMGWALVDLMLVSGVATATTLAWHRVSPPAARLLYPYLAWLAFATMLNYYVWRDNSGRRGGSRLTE
Chain of Cannabinoid receptor 1 (P20272 whole entry): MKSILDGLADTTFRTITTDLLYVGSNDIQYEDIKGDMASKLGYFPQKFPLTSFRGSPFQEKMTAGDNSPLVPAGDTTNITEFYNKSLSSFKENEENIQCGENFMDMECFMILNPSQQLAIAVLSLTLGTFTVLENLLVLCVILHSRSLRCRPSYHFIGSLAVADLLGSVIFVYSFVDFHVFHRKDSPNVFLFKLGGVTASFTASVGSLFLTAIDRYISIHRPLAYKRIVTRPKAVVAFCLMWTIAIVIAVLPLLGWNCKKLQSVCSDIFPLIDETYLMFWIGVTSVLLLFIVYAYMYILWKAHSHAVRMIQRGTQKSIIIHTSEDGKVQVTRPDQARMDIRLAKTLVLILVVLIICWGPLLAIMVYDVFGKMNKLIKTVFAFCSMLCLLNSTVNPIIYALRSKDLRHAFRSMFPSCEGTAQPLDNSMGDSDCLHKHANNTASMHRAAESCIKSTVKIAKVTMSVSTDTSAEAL

Question: Which IC50 [1] does the source give for O=C(Cc1c(-c2ccccc2)[nH]c2ccccc12)N1CCCCC1 here?
Answer: Its IC50 is greater than 1000 nM.

Question: And the IC50 [2]?
Answer: Its IC50 is greater than 1000 nM.

Question: And the IC50 (Glutamate NMDA receptor)?
Answer: Its IC50 is greater than 1000 nM.

Question: What about the IC50 [3] of the same compound?
Answer: The IC50 was greater than 1000 nM.

Question: And the IC50 [4]?
Answer: Its IC50 is greater than 1000 nM.

Question: What about the No. of entries (Rattus norvegicus [5]) of the same compound?
Answer: Its No. of entries is 2.3.

Question: And the Time (Rattus norvegicus [5])?
Answer: Its Time is 5.7%.

Question: And the Ki (Translocator protein)?
Answer: The Ki was 350 nM.

Question: And the IC50 [6]?
Answer: Its IC50 is greater than 1000 nM.

Question: What about the IC50 [7] of the same compound?
Answer: Its IC50 is greater than 1000 nM.

Question: What about the IC50 (Adrenergic receptor beta) of the same compound?
Answer: Its IC50 is greater than 1000 nM.

Question: What about the IC50 [8] of the same compound?
Answer: Its IC50 is greater than 1000 nM.

Question: And the IC50 (Cannabinoid receptor 1)?
Answer: Its IC50 is greater than 1000 nM.

Question: And the IC50 [9]?
Answer: The IC50 was greater than 1000 nM.

Question: And the IC50 [10]?
Answer: The IC50 was greater than 1000 nM.

Question: And the IC50 [11]?
Answer: The IC50 was greater than 1000 nM.

Question: What about the IC50 [12] of the same compound?
Answer: The IC50 was greater than 1000 nM.

Question: Which results are given for CCCCN(CCCC)C(=O)Cc1c(-c2ccc(F)cc2)[nH]c2ccccc12?
Answer: IC50 [1]: > 1000 nM; IC50 [2]: > 1000 nM; IC50 [13]: > 1000 nM; IC50 (Glutamate NMDA receptor): > 1000 nM; IC50 [3]: > 1000 nM; IC50 [4]: > 1000 nM; IC50 [14]: > 1000 nM; No. of entries (Rattus norvegicus [15]): 3.6; Time (Rattus norvegicus [15]): 8%; Ki (Translocator protein): 45 nM; IC50 [6]: > 1000 nM; IC50 [7]: > 1000 nM; IC50 (Adrenergic receptor beta): > 1000 nM; IC50 [8]: > 1000 nM; IC50 (Cannabinoid receptor 1): > 1000 nM; IC50 [9]: > 1000 nM; IC50 (Opioid receptor): > 1000 nM; IC50 [10]: > 1000 nM; IC50 [11]: > 1000 nM; IC50 [12]: > 1000 nM

Question: What does the source list for CCCCCCN(CCCCCC)C(=O)Cc1c(-c2ccc(F)cc2)[nH]c2ccccc12?
Answer: IC50 [1]: > 1000 nM; IC50 [2]: > 1000 nM; IC50 (Glutamate NMDA receptor): > 1000 nM; IC50 [3]: > 1000 nM; No. of entries (Rattus norvegicus [16]): 2.1; Time (Rattus norvegicus [16]): 4.5%; IC50 [4]: > 1000 nM; Ki (Translocator protein): 4.4 nM; IC50 [6]: > 1000 nM; IC50 [7]: > 1000 nM; IC50 (Adrenergic receptor beta): > 1000 nM; IC50 [8]: > 1000 nM; IC50 (Cannabinoid receptor 1): > 1000 nM; No. of entries (Rattus norvegicus [17]): 4.9 and 5.5; Time spent (Rattus norvegicus [17]): 22 s and 25 s; IC50 [9]: > 1000 nM; IC50 [10]: > 1000 nM; IC50 [11]: > 1000 nM; IC50 [12]: > 1000 nM

Question: Which results are given for CCCCCCNC(=O)Cc1c(-c2ccc(F)cc2)[nH]c2ccccc12?
Answer: IC50 [1]: > 1000 nM; IC50 [2]: > 1000 nM; IC50 [13]: > 1000 nM; IC50 (Glutamate NMDA receptor): > 1000 nM; IC50 [3]: > 1000 nM; IC50 [4]: > 1000 nM; IC50 [14]: > 1000 nM; Ki (Translocator protein): 323 nM; IC50 [6]: > 1000 nM; IC50 [7]: > 1000 nM; IC50 (Adrenergic receptor beta): > 1000 nM; IC50 [8]: > 1000 nM; IC50 (Cannabinoid receptor 1): > 1000 nM; IC50 [9]: > 1000 nM; IC50 (Opioid receptor): > 1000 nM; IC50 [10]: > 1000 nM; No. of entries (Rattus norvegicus [18]): 0.6; Time (Rattus norvegicus [18]): 1.6%; IC50 [11]: > 1000 nM; IC50 [12]: > 1000 nM

Question: With CCCN(CCC)C(=O)Cc1c2n(c3ccccc13)Cc1ccccc1-2 as the compound, how does the IC50 [1] read?
Answer: Its IC50 is greater than 1000 nM.

Question: What about the IC50 [2] of the same compound?
Answer: Its IC50 is greater than 1000 nM.

Question: And the IC50 [13]?
Answer: Its IC50 is greater than 1000 nM.

Question: What about the IC50 (Glutamate NMDA receptor) of the same compound?
Answer: The IC50 was greater than 1000 nM.

Question: What about the IC50 [3] of the same compound?
Answer: The IC50 was greater than 1000 nM.

Question: And the IC50 [4]?
Answer: The IC50 was greater than 1000 nM.

Question: What about the IC50 [14] of the same compound?
Answer: Its IC50 is greater than 1000 nM.

Question: And the Ki (Translocator protein)?
Answer: Its Ki is 20 nM.

Question: And the IC50 [6]?
Answer: The IC50 was greater than 1000 nM.

Question: What about the IC50 [7] of the same compound?
Answer: The IC50 was greater than 1000 nM.

Question: What about the IC50 (Adrenergic receptor beta) of the same compound?
Answer: Its IC50 is greater than 1000 nM.

Question: And the IC50 [8]?
Answer: The IC50 was greater than 1000 nM.

Question: What about the IC50 [19] of the same compound?
Answer: The IC50 was greater than 1000 nM.

Question: What about the IC50 (Cannabinoid receptor 1) of the same compound?
Answer: The IC50 was greater than 1000 nM.

Question: What about the IC50 [9] of the same compound?
Answer: The IC50 was greater than 1000 nM.

Question: What about the IC50 (Opioid receptor) of the same compound?
Answer: Its IC50 is greater than 1000 nM.

Question: What about the IC50 [10] of the same compound?
Answer: Its IC50 is greater than 1000 nM.

Question: And the IC50 [11]?
Answer: The IC50 was greater than 1000 nM.

Question: Which results are given for CCCCCCN(CCCCCC)C(=O)Cc1c(-c2ccccc2)[nH]c2ccccc12?
Answer: IC50 [1]: > 1000 nM; IC50 [2]: > 1000 nM; IC50 [13]: > 1000 nM; IC50 (Glutamate NMDA receptor): > 1000 nM; IC50 [3]: > 1000 nM; IC50 [4]: > 1000 nM; IC50 [14]: > 1000 nM; Ki (Translocator protein): 9.7 nM; IC50 [6]: > 1000 nM; IC50 [7]: > 1000 nM; IC50 (Adrenergic receptor beta): > 1000 nM; IC50 [8]: > 1000 nM; IC50 (Cannabinoid receptor 1): > 1000 nM; No. of entries (Rattus norvegicus [20]): 1.6; Time (Rattus norvegicus [20]): 6.2%; IC50 [9]: > 1000 nM; IC50 (Opioid receptor): > 1000 nM; IC50 [10]: > 1000 nM; IC50 [11]: > 1000 nM; IC50 [12]: > 1000 nM
